HSV replic up: HSV replication enhancement; HSV replication augmentation in cells, fold increase; maximum fold increase; 0.005% of 220,000 active; in the data active means maximum fold increase above about 1.5; tested in PC3 cells
Insulin prom inh: TRM-6 insulin promoter activity inhibition; TRM-6 cells (human fetal islet line), insulin promoter-eGFP reporter, imaging; reporter expression induced with tamoxifen; inhibition, % at 2 µM; 0.9% of 130,000 active;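 active means inhibition above the mean plus 3 SD, with well images judged a real hit on visual review, cut at about 60% in these data, passing the limit was not always enough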
Insulin prom up: MIN6 insulin promoter up-regulation. MIN6 insulin promoter-GFP reporter, high-content imaging; active compounds read high. z-score at 5 µM. 0.3% of 190,000 active;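 active means z-score above 3 at 5 µM with at least 500 cells counted in the well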
Autophagy mod: alters autophagy in cells. 0.98% of 190,000 active. MEF GFP-LC3 puncta imaging; test concentration mostly 10 µM. calls only at 10 µM (by protocol). AID 463193;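 active means percentage of spot-positive cells more than 3 SD above its plate mean, without a fluorescence outlier flag or 80% toxicity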;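 further: spot-positive cell cutoff set from DMSO-treated cells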
Furin inhibitor: human furin inhibition; inhibition, % at 20 µM or 30 µM; P09958; 0.061% of 220,000 active; AID 463115; purified furin, fluorogenic substrate cleavage; in the data active means inhibition above about 25%
Target sequence (P09958 108-714 limits assumed): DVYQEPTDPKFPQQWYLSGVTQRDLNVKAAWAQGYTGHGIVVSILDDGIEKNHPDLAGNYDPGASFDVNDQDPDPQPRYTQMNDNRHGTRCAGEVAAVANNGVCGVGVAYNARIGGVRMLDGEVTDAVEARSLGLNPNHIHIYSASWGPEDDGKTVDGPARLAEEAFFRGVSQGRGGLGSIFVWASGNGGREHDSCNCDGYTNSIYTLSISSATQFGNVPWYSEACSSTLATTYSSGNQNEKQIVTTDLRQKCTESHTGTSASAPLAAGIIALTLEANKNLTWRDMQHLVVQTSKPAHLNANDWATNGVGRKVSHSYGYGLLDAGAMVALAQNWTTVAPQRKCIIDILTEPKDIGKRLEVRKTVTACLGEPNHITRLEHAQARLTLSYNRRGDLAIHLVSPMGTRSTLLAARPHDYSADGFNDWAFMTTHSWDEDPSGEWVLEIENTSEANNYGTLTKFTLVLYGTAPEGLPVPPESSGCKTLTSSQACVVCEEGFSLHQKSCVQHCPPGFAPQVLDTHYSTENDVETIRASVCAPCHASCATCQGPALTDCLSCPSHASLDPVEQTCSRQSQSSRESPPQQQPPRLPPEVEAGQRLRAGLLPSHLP
Dynein cargo inh: blocks dynein driven cargo transport along microtubules; 3617.4 mouse cells, GR-EGFP nuclear translocation imaging; test concentration mostly 20 µM; stimulated with dexamethasone, 1 µM; active compounds read low; z-score, hits read low; 0.47% of 220,000 active; AID 1381;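 active means plate z-score of nuclear minus cytoplasmic receptor signal below a set negative limit, without overly bright fluorescence or cell loss, cut at about -3.5 in these data, passing the limit was not always enough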;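 further: z-score of nuclear minus cytoplasmic ring GR-EGFP intensity difference per well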
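Buffer or medium: tet-free medium with charcoal-stripped serum / Also added: dexamethasone agonist, 1.0 µM final, for 30 min / Timing: induction 48 h, compound 1 h, agonist 30 min / Measured by: high-content fluorescence imaging after fixation / Read-out: nuclear-to-cytoplasmic GR-EGFP distribution per well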
Dynein confirm: dynein cargo transport inhibition, confirmation | shares compounds with Dynein cargo inh | 3617.4 GR-EGFP nuclear translocation imaging, dexamethasone-induced | AID 463116 | calls only at 20 µM | 69% of 1,000 active;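 active means inhibition of receptor movement into the nucleus at or above a set limit in both runs, with normal cell brightness and cell count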;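 further: dexamethasone at 1 µM final in well for 30 min; nuclear minus cytoplasmic GR-EGFP mean intensity difference in channel 2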
* hit, by the source's call. Shown are actives, neighbours in structure and some others; about 2% of the full set was active somewhere.

Screening Cc1ccc2cccc(S(=O)(=O)N3CCCc4ccccc43)c2n1 returned HSV replic up inactive, Insulin prom up -0.58, Autophagy mod inactive, Furin inhibitor -30 and Dynein cargo inh 0.0069.
For COc1ccc(CCNC(=O)CNS(=O)(=O)c2cccs2)cc1OC the results were HSV replic up inactive, Insulin prom inh 10, Insulin prom up -1.1, Autophagy mod inactive, Furin inhibitor -26 and Dynein cargo inh -0.29.
Screening Fc1ccc(C[n+]2csc3ccccc32)cc1 returned HSV replic up inactive, Insulin prom inh -4, Autophagy mod inactive, Furin inhibitor -8 and Dynein cargo inh 0.46.
Screening Cc1ccc(-c2nc(-c3ccc(Cl)cc3)sc2CC(=O)O)c(C)c1 returned HSV replic up inactive, Insulin prom up 0.33, Autophagy mod inactive, Furin inhibitor -34 and Dynein cargo inh 0.43.
For Cc1nc(SC2CC(=O)N(c3ccccc3)C2=O)n[nH]1 (stereo not given) the results were HSV replic up inactive, Insulin prom up 0.18, Autophagy mod active, Furin inhibitor -30, Dynein cargo inh -3.7* and Dynein confirm inactive.
Screening CCn1nc(C)cc1C(=O)Sc1cccc(Br)c1 returned HSV replic up inactive, Insulin prom up -0.73, Furin inhibitor -27, Dynein cargo inh -4* and Dynein confirm active.
O=C(CCl)N(c1ccccc1)c1ccccc1 was read as HSV replic up inactive, Insulin prom up -0.55, Autophagy mod inactive, Furin inhibitor -23, Dynein cargo inh -4.5* and Dynein confirm active.
`CNc1ccc(Br)cc1C(O)c1ccccc1` (stereo not given) gave HSV replic up inactive, Insulin prom up 0.87, Furin inhibitor -12 and Dynein cargo inh 0.58.
`O=[N+]([O-])c1ccc(Sc2nnnn2-c2ccccc2)nc1` gave HSV replic up inactive, Insulin prom up -1.1, Autophagy mod inactive, Furin inhibitor -26, Dynein cargo inh -5.2* and Dynein confirm active.
CCCC(=O)N(CCN(Cc1ccccc1)C(=O)CCC)Cc1ccccc1 was read as HSV replic up inactive, Insulin prom inh -42, Insulin prom up 0.71, Autophagy mod inactive, Furin inhibitor -7 and Dynein cargo inh -0.85.
For CCOc1ccc2nc(N3CCCCCC3)sc2c1 the results were HSV replic up inactive, Insulin prom inh -50, Autophagy mod inactive, Furin inhibitor -21 and Dynein cargo inh -0.72.
For NS(=O)(=O)c1ccc(CNC(=O)C2(c3ccc(Cl)cc3)CC2)cc1 the results were HSV replic up inactive, Insulin prom up 0.81, Autophagy mod inactive, Furin inhibitor -12 and Dynein cargo inh 0.3.
Screening COc1ccc(CNC(=O)Cn2nnc3ccccc3c2=O)cc1 returned HSV replic up inactive, Insulin prom up -0.22, Furin inhibitor -21, Dynein cargo inh -5.3* and Dynein confirm inactive.
`CC(=O)/C=C/n1c(=S)oc2ccccc21` gave HSV replic up inactive, Insulin prom inh -31, Insulin prom up -1.3, Autophagy mod active, Furin inhibitor -13, Dynein cargo inh -4.1* and Dynein confirm active.
Cc1ccsc1C1C(C#N)=C(N)N(N(C)C)C2=C1C(=O)CC(C)(C)C2 (stereo not given) was read as HSV replic up inactive, Insulin prom up 1, Autophagy mod inactive, Furin inhibitor -5 and Dynein cargo inh 0.12.
For Cc1nc([N+](=O)[O-])c(Br)n1CC(=O)c1cccc([N+](=O)[O-])c1 the results were HSV replic up inactive, Insulin prom inh 56, Autophagy mod inactive, Furin inhibitor -24, Dynein cargo inh -5.5* and Dynein confirm active.
Screening Cc1cccc(C)c1NC(=O)CN(C)CC(=O)Nc1ccccc1Oc1ccccc1 returned HSV replic up inactive, Insulin prom up 1.1, Autophagy mod inactive, Furin inhibitor -14 and Dynein cargo inh -0.76.
`N#CCCN(C(=O)CCl)c1cccc(Cl)c1` gave HSV replic up inactive, Insulin prom up 0.66, Autophagy mod inactive, Furin inhibitor -16, Dynein cargo inh -3.8* and Dynein confirm active.

Source: PubChem
